How the values were obtained:
Assay type in all cases: functional
[1] = Growth inhibition of human HOP92 cells at 10 uM after 48 hrs by sulforhodamine B assay; conditions: HOP-92, 48 h, read-out: GI
Procedure, shortened: (§1)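 Run at NCI on the 60-line panel. Cells grown in RPMI 1640 with 5% FBS and 2 mM L-glutamine, plated at 5000–40,000 cells/well by doubling time, and held 24 h at 37 °C before dosing. Drug (DMSO stock) given at a single final 10 µM in triplicate wells for 48 h. Adherent cells fixed with cold TCA (10% final), suspension cells with 16% TCA. SRB stain read at 515 nm. Percent growth from Tz, C and Ti.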

SK-MEL-5 = assay: Growth inhibition of human SK-MEL-5 cells at 10 uM after 48 hrs by sulforhodamine B assay; conditions: SK-MEL-5, 48 h, read-out: GI; procedure, shortened: as §1
NCI-H226 = assay: Growth inhibition of human NCI-H226 cells at 10 uM after 48 hrs by sulforhodamine B assay; conditions: NCI-H226, 48 h, read-out: GI; procedure, shortened: as §1
NCI-H23 = assay: Growth inhibition of human NCI-H23 cells at 10 uM after 48 hrs by sulforhodamine B assay; conditions: NCI-H23, 48 h, read-out: GI; procedure, shortened: as §1
KM12 = assay: Growth inhibition of human KM12 cells at 10 uM after 48 hrs by sulforhodamine B assay; conditions: KM12, 48 h, read-out: GI; procedure, shortened: as §1
[2] = Growth inhibition of human LOXIMVI cells at 10 uM after 48 hrs by sulforhodamine B assay; conditions: LOX IMVI, read-out: GI; procedure, shortened: as §1
A549 = assay: Growth inhibition of human A549 cells at 10 uM after 48 hrs by sulforhodamine B assay; conditions: A549, 48 h, read-out: GI; procedure, shortened: as §1
[3] = Growth inhibition of human RXF393 cells at 10 uM after 48 hrs by sulforhodamine B assay; conditions: RXF 393, 48 h, read-out: GI; procedure, shortened: as §1
[4] = Growth inhibition of human HOP62 cells at 10 uM after 48 hrs by sulforhodamine B assay; conditions: HOP-62, 48 h, read-out: GI; procedure, shortened: as §1
[5] = Growth inhibition of human UACC257 cells at 10 uM after 48 hrs by sulforhodamine B assay; conditions: UACC-257, 48 h, read-out: GI
Procedure, shortened: (§2)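 NCI-60 panel, adherent cells grown in RPMI 1640 with 5% FBS and 2 mM L-glutamine, plated at 5000–40,000 cells/well and preincubated 24 h at 37 °C, 5% CO2. 10 µM final compound from DMSO stock, triplicate wells, 48 h. Fixed with cold TCA (10% final, 60 min, 4 °C) and stained with 0.4% SRB. Absorbance read at 515 nm; growth calculated against time-zero and control wells.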

[6] = Growth inhibition of human RPMI8226 cells at 10 uM after 48 hrs by sulforhodamine B assay; conditions: RPMI-8226, 48 h, read-out: GI; procedure, shortened: as §1
[7] = Growth inhibition of human DU145 cells at 10 uM after 48 hrs by sulforhodamine B assay; conditions: DU-145, 48 h, read-out: GI; procedure, shortened: as §1
[8] = Growth inhibition of human SF295 cells at 10 uM after 48 hrs by sulforhodamine B assay; conditions: SF-295, 48 h, read-out: GI; procedure, shortened: as §1
[9] = Growth inhibition of human NCI-ADR-RES cells at 10 uM after 48 hrs by sulforhodamine B assay; conditions: read-out: GI; procedure, shortened: as §1
NCI-H322M = assay: Growth inhibition of human NCI-H322M cells at 10 uM after 48 hrs by sulforhodamine B assay; conditions: read-out: GI; procedure, shortened: as §1
[10] = Growth inhibition of human HCT15 cells at 10 uM after 48 hrs by sulforhodamine B assay; conditions: HCT-15, 48 h, read-out: GI; procedure, shortened: as §1
[11] = Growth inhibition of human OVCAR5 cells at 10 uM after 48 hrs by sulforhodamine B assay; conditions: OVCAR-5, 48 h, read-out: GI; procedure, shortened: as §1
[12] = Growth inhibition of human SF268 cells at 10 uM after 48 hrs by sulforhodamine B assay; conditions: SF-268, 48 h, read-out: GI; procedure, shortened: as §1
[13] = Growth inhibition of human PC3 cells at 10 uM after 48 hrs by sulforhodamine B assay; conditions: PC-3, 48 h, read-out: GI; procedure, shortened: as §1
ACHN = assay: Growth inhibition of human ACHN cells at 10 uM after 48 hrs by sulforhodamine B assay; conditions: read-out: GI; procedure, shortened: as §1
[14] = Growth inhibition of human UACC62 cells at 10 uM after 48 hrs by sulforhodamine B assay; conditions: UACC-62, 48 h, read-out: GI; procedure, shortened: as §2
[15] = Growth inhibition of human HCC2998 cells at 10 uM after 48 hrs by sulforhodamine B assay; conditions: HCC 2998, 48 h, read-out: GI; procedure, shortened: as §1
MDA-MB-435 = assay: Growth inhibition of human MDA-MB-435 cells at 10 uM after 48 hrs by sulforhodamine B assay; conditions: MDA-MB-435, 48 h, read-out: GI; procedure, shortened: as §1
NCI-H522 = assay: Growth inhibition of human NCI-H522 cells at 10 uM after 48 hrs by sulforhodamine B assay; conditions: NCI-H522, 48 h, read-out: GI; procedure, shortened: as §1
[16] = Growth inhibition of human HCT116 cells at 10 uM after 48 hrs by sulforhodamine B assay; conditions: HCT-116, 48 h, read-out: GI; procedure, shortened: as §1
[17] = Growth inhibition of human SNB75 cells at 10 uM after 48 hrs by sulforhodamine B assay; conditions: SNB-75, 48 h, read-out: GI; procedure, shortened: as §1
MDA-MB-468 = assay: Growth inhibition of human MDA-MB-468 cells at 10 uM after 48 hrs by sulforhodamine B assay; conditions: MDA-MB-468, 48 h, read-out: GI; procedure, shortened: as §1
[18] = Growth inhibition of human SW620 cells at 10 uM after 48 hrs by sulforhodamine B assay; conditions: SW-620, 48 h, read-out: GI; procedure, shortened: as §2
[19] = Growth inhibition of human Hs 578T cells at 10 uM after 48 hrs by sulforhodamine B assay; conditions: read-out: GI; procedure, shortened: as §1
[20] = Growth inhibition of human Caki1 cells at 10 uM after 48 hrs by sulforhodamine B assay; conditions: CAKI-1, 48 h, read-out: GI; procedure, shortened: as §1
[21] = Growth inhibition of human SF539 cells at 10 uM after 48 hrs by sulforhodamine B assay; conditions: SF-539, 48 h, read-out: GI; procedure, shortened: as §1
SK-MEL-28 = assay: Growth inhibition of human SK-MEL-28 cells at 10 uM after 48 hrs by sulforhodamine B assay; conditions: SK-MEL-28, 48 h, read-out: GI; procedure, shortened: as §1
M14 = assay: Growth inhibition of human M14 cells at 10 uM after 48 hrs by sulforhodamine B assay; conditions: M14, 48 h, read-out: GI; procedure, shortened: as §1
SR = assay: Growth inhibition of human SR cells at 10 uM after 48 hrs by sulforhodamine B assay; conditions: read-out: GI
Procedure, shortened: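 NCI-60 screen. Cells were grown in RPMI 1640 with 5% FBS and 2 mM L-glutamine, plated at 5000–40,000 cells/well and held 24 h at 37 °C, 5% CO2. Single 10 µM final dose from DMSO stock, triplicate wells, 48 h. Settled cells were fixed with 80% TCA (16% final) and stained with 0.4% SRB. Dye was solubilized in 10 mM Tris and read at 515 nm. Growth was calculated against time-zero and untreated wells.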

Structure (SMILES)	inhibition of growth at 10 µM [1]	inhibition of growth at 10 µM (SK-MEL-5)	inhibition of growth at 10 µM (NCI-H226)	inhibition of growth at 10 µM (NCI-H23)	inhibition of growth at 10 µM (KM12)	inhibition of growth at 10 µM [2]	inhibition of growth at 10 µM (A549)	inhibition of growth at 10 µM [3]	inhibition of growth at 10 µM [4]	inhibition of growth at 10 µM [5]	inhibition of growth at 10 µM [6]	inhibition of growth at 10 µM [7]	inhibition of growth at 10 µM [8]	inhibition of growth at 10 µM [9]	inhibition of growth at 10 µM (NCI-H322M)	inhibition of growth at 10 µM [10]	inhibition of growth at 10 µM [11]	inhibition of growth at 10 µM [12]	inhibition of growth at 10 µM [13]	inhibition of growth at 10 µM (ACHN)	further results
COc1ccc(Cc2nnc(Nc3ccc(NC(=O)Nc4ccc(Cl)cc4)cc3)c3ccccc23)cc1	< 30%	< 30%	< 30%	< 30%	39%	< 30%	33%	79%	< 30%	< 30%	75%	< 30%	52%	< 30%	< 30%	41%	< 30%	< 30%	31%	46%	inhibition of growth at 10 µM [14]: < 30%; inhibition of growth at 10 µM [15]: < 30%; inhibition of growth at 10 µM (MDA-MB-435): < 30%; inhibition of growth at 10 µM (NCI-H522): 43%; inhibition of growth at 10 µM [16]: 42%; inhibition of growth at 10 µM [17]: 49%; inhibition of growth at 10 µM (MDA-MB-468): < 30%; inhibition of growth at 10 µM [18]: < 30%; inhibition of growth at 10 µM [19]: 75%; inhibition of growth at 10 µM [20]: < 30%; inhibition of growth at 10 µM [21]: 41%; inhibition of growth at 10 µM (SK-MEL-28): < 30%; inhibition of growth at 10 µM (M14): 30%; inhibition of growth at 10 µM (SR): 40%
COc1ccc(Cc2nnc(Nc3ccc(NC(=O)Nc4ccccc4)cc3)c3ccccc23)cc1	< 30%	< 30%	< 30%	< 30%	< 30%	< 30%	< 30%	49%	< 30%	< 30%	46%	< 30%	< 30%	< 30%	< 30%	< 30%	< 30%	< 30%	30%	< 30%	inhibition of growth at 10 µM [14]: < 30%; inhibition of growth at 10 µM [15]: < 30%; inhibition of growth at 10 µM (MDA-MB-435): < 30%; inhibition of growth at 10 µM (NCI-H522): 48%; inhibition of growth at 10 µM [16]: 35%; inhibition of growth at 10 µM [17]: < 30%; inhibition of growth at 10 µM (MDA-MB-468): < 30%; inhibition of growth at 10 µM [18]: < 30%; inhibition of growth at 10 µM [19]: 33%; inhibition of growth at 10 µM [20]: < 30%; inhibition of growth at 10 µM [21]: < 30%; inhibition of growth at 10 µM (SK-MEL-28): < 30%; inhibition of growth at 10 µM (M14): < 30%; inhibition of growth at 10 µM (SR): < 30%
